# Experimental data collected from several papers.
# Compare with care: the assays were run in different laboratories.
# DPP4: Dipeptidyl peptidase 4 (DPP4, Homo sapiens, UniProt P27487)
# ENAH: Protein enabled homolog (ENAH, UniProt Q8N8S7)
# SRC: Proto-oncogene tyrosine-protein kinase Src (SRC, Homo sapiens, UniProt P12931)
SMILES,target,test,setting,endpoint,result
NC(=S)c1cn(C2OC(CO)C(O)C2O)c2ncnc(N)c12 (stereo not drawn),"Activin receptor type-1 (ACVR1, Homo sapiens, UniProt Q04771)","thermal stability, DSF",,Kd,< 1 µM
CC(C)[C@H](N)C(=O)N1CCC[C@H]1C(=O)N[C@H](C(=O)N1CCC[C@H]1C(=O)N[C@@H](Cc1c[nH]c2ccccc12)C(=O)O)C(C)C,DPP4,"enzyme activity, inhibitor, absorbance",pH 8,IC50,92.1 µM
CC(=O)N[C@@H](Cc1ccccc1Cl)C(=O)N1CCC[C@H]1C(=O)N1CCC[C@H]1C(=O)N1CCC[C@H]1C(=O)N1CCC[C@H]1C(=O)O,ENAH,"binding, fluorescence",,Kd,9.9 µM
Cn1cc(-c2cccc(N3CCc4c(sc5c4CC(C)(C)C5)C3=O)c2CO)cc(Nc2ccncn2)c1=O,SRC,"enzyme activity, inhibitor, FRET",,Ki,> 3.33 µM
CC(=O)N[C@@H](Cc1ccccc1Cl)C(=O)N1CCC[C@H]1C(=O)N1CCC[C@H]1C(=O)N1CCC[C@H]1C(=O)N1CCC[C@H]1C(=O)N[C@H](C(=O)N[C@@H](CCC(=O)O)C(=O)N[C@@H](CC(=O)O)C(=O)N[C@@H](CC(=O)O)C(=O)N[C@@H](CC(C)C)C(N)=O)[C@@H](C)O,ENAH,"binding, fluorescence",,Kd,3.8 µM
CC(C)[C@H](N)C(=O)N1CCC[C@H]1C(=O)N[C@H](C(=O)N1CCC[C@H]1C(=O)N[C@@H](CC(N)=O)C(=O)O)C(C)C,DPP4,"enzyme activity, inhibitor, absorbance",pH 8,IC50,88.7 µM
CC(=O)N[C@@H](CO)C(=O)N[C@@H](Cc1ccccc1)C(=O)N[C@@H](CCC(=O)O)C(=O)N[C@@H](Cc1ccccc1Cl)C(=O)N1CCC[C@H]1C(=O)N1CCC[C@H]1C(=O)N1CCC[C@H]1C(=O)N1CCC[C@H]1C(=O)N[C@H](C(=O)N[C@@H](CCC(=O)O)C(=O)N[C@@H](CC(=O)O)C(=O)N[C@@H](CCC(=O)O)C(=O)N[C@@H](CC(C)C)C(N)=O)[C@@H](C)O,ENAH,"binding, fluorescence",,Kd,0.79 µM
Cn1cc(-c2cc(F)cc(N3CCn4c(cc5c4CCCC5)C3=O)c2CO)cc(Nc2ccc(N3CCN(C4COC4)CC3)cn2)c1=O,SRC,"enzyme activity, inhibitor, FRET",,Ki,0.254 µM
CC(=O)P(=O)(O)OCCc1cn([C@H](Cc2ccccc2)C(=O)O)nn1,"1-deoxy-D-xylulose-5-phosphate synthase (dxs, Escherichia coli, UniProt P77488)","enzyme activity, inhibitor",with preincubation,Ki,0.09 µM
O=C1C=CC(=O)N1CCCCCCCCCCCCCCCCCCN1CCCCC1,"Acetylcholinesterase (ACHE, Homo sapiens, UniProt P22303)","enzyme activity, inhibitor",,Ki,20.4 µM
CC(C)[C@H](N)C(=O)N1CCC[C@H]1C(=O)N[C@H](C(=O)N1CCC[C@H]1C(=O)N[C@@H](CCC(=O)O)C(=O)O)C(C)C,DPP4,"enzyme activity, inhibitor, absorbance",pH 8,IC50,83.4 µM
CC(=O)N[C@@H](Cc1ccccc1Cl)C(=O)N1CCC[C@H]1C(=O)N1CCC[C@H]1C(=O)N1CCC[C@H]1C(=O)N1CCC[C@H]1C(=O)N[C@H](C(=O)N[C@@H](CCC(=O)O)C(=O)N[C@@H](CC(=O)O)C(=O)N[C@@H](CCC(=O)O)C(=O)N[C@@H](CC(C)C)C(N)=O)[C@@H](C)O,ENAH,"binding, fluorescence",,Kd,1.25 µM
CC(C)[C@H](N)C(=O)N1CCC[C@H]1C(=O)N[C@H](C(=O)N1CCC[C@H]1C(=O)N[C@@H](CCCNC(=N)N)C(=O)O)C(C)C,DPP4,"enzyme activity, inhibitor, absorbance",pH 8,IC50,118 µM
c1ccc(Nc2cccc3ccccc23)cc1,"lush (Drosophila melanogaster, UniProt O02372)",binding,,Kd,0.65 µM
CC[C@H]1NC(=O)[C@@H]2CSC(=N2)[C@H](Cc2ccccc2)N(C)C(=O)[C@@H]2CCCN2C(=O)[C@H](C(C)C)N(C)C(=O)[C@H](Cc2ccccc2)OC(=O)[C@H](C)[C@@H](C)NC(=O)[C@@H]([C@@H](C)O)NC(=O)[C@@H](CC(C)C)N(C)C(=O)[C@@H]2CSC1=N2,DPP4,"enzyme activity, inhibitor",,IC50,245 µM
